According to ChEMBL document CHEMBL1128446, “Pyrazinoic acid esters with broad spectrum in vitro antimycobacterial activity” (1995):
Values after ≈ are worked out from the molar mass of the structure shown.

What was measured:
Assay type in all cases: functional
[1] = tested on: Mycobacterium tuberculosis; test: Minimum Inhibitory Concentration against Mycobacterium tuberculosis ATCC 27294; details: Mycobacterium tuberculosis, ATCC 27294; read-out: MIC
Method in brief: (§1)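 Broth macrodilution in tubes of modified Middlebrook 7H10 broth (agar and malachite green omitted) with 10% OADC and 0.05% Tween 80 at pH 5.8. Cultures were grown 3 days at 37 °C on a rotary shaker, then diluted with 7H10 broth to 1 Klett unit/mL. Stocks were made in water or DMSO and filter-sterilised; 2-fold serial dilutions were tested. Tubes shaken 7–10 days at 37 °C, with a drug-free control. MIC = lowest concentration (μg/mL) with no visible turbidity.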

Mycobacterium kansasii = test: Minimum Inhibitory Concentration against clinical isolates of Mycobacterium kansasii S
Method in brief: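 Grown 3 days at 37 °C on a rotary shaker in modified Middlebrook 7H10 broth (agar and malachite green omitted) with 10% OADC and 0.05% Tween 80. Diluted to 1 Klett unit/mL. Tubes held serial 2-fold dilutions in 7H10 broth at pH 5.8, from stocks in water or DMSO, and were shaken at 37 °C for 7–10 days with a drug-free control. MIC was the lowest concentration with no visible turbidity.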

[2] = tested on: Mycobacterium tuberculosis; test: Minimum Inhibitory Concentration against Mycobacterium tuberculosis ATCC 35801; method in brief: as §1
Mycobacterium avium [3] = test: Minimum Inhibitory Concentration in clinical isolates against Mycobacterium avium complex 101; method in brief: as §1
Mycobacterium avium [4] = test: Minimum Inhibitory Concentration against clinical isolates of Mycobacterium avium complex ATCC 49601; method in brief: as §1

Row | SMILES | MIC [1] | MIC (Mycobacterium kansasii) | MIC [2] | MIC (Mycobacterium avium [3]) | MIC (Mycobacterium avium [4])
1 | O=C(OCc1ccc(Br)cc1)c1cnc(Cl)cn1 | 1 µg/mL (≈ 3.05 µM) | 0.125 µg/mL (≈ 0.382 µM) | 1 µg/mL (≈ 3.05 µM) | 32 µg/mL (≈ 97.7 µM) | 64 µg/mL (≈ 195 µM)
2 | CCCCC(OC(=O)c1cnc(Cl)cn1)c1ccccc1 (configuration not stated) | 4 µg/mL (≈ 13.1 µM) | 1 µg/mL (≈ 3.28 µM) | 2 µg/mL (≈ 6.56 µM) | 128 µg/mL (≈ 420 µM) | 64 µg/mL (≈ 210 µM)
3 | CCCCCCCCCCCCCCCOC(=O)c1cnccn1 | 0.06 µg/mL (≈ 0.179 µM) | 1 µg/mL (≈ 2.99 µM) | 0.12 µg/mL (≈ 0.359 µM) | 32 µg/mL (≈ 95.7 µM) | 8 µg/mL (≈ 23.9 µM)
4 | CC(C)(C)C(OC(=O)c1cnc(Cl)cn1)c1ccccc1 (configuration not stated) | 4 µg/mL (≈ 13.1 µM) | 2 µg/mL (≈ 6.56 µM) | 4 µg/mL (≈ 13.1 µM) | 128 µg/mL (≈ 420 µM) | 256 µg/mL (≈ 840 µM)
5 | O=C(Oc1c(Br)cc(Br)cc1Br)c1cnccn1 | 32 µg/mL (≈ 73.2 µM) | 64 µg/mL (≈ 146 µM) | 32 µg/mL (≈ 73.2 µM) | 128 µg/mL (≈ 293 µM) | 128 µg/mL (≈ 293 µM)
6 | Cc1ccc(C(C)OC(=O)c2cnc(Cl)cn2)cc1 (configuration not stated) | 1 µg/mL (≈ 3.61 µM) | 1 µg/mL (≈ 3.61 µM) | 1 µg/mL (≈ 3.61 µM) | 256 µg/mL (≈ 925 µM) | 16 µg/mL (≈ 57.8 µM)
7 | Cc1cc(C(C)(C)C)c(OC(=O)c2cnccn2)c(C(C)(C)C)c1 | 128 µg/mL (≈ 392 µM) | > 16 µg/mL |  | > 1020 µg/mL | > 1020 µg/mL
8 | O=C(OCCc1ccc(Cl)cc1)c1cnc(Cl)cn1 | 2 µg/mL (≈ 6.73 µM) | 0.5 µg/mL (≈ 1.68 µM) | 32 µg/mL (≈ 108 µM) | 16 µg/mL (≈ 53.8 µM) | 8 µg/mL (≈ 26.9 µM)
9 | O=C(OC(c1ccccc1)c1ccccc1)c1cnc(Cl)cn1 | 16 µg/mL (≈ 49.3 µM) | 8 µg/mL (≈ 24.6 µM) | 16 µg/mL (≈ 49.3 µM) | > 64 µg/mL | > 64 µg/mL
10 | CCCCCCCC(OC(=O)c1cnc(Cl)cn1)C(C)C (configuration not stated) | 0.5 µg/mL (≈ 1.6 µM) | 0.25 µg/mL (≈ 0.799 µM) | 2 µg/mL (≈ 6.39 µM) | > 256 µg/mL | 256 µg/mL (≈ 818 µM)
11 | CCCCCCCCCCC(OC(=O)c1cnc(Cl)cn1)C(C)(C)C (configuration not stated) | 16 µg/mL (≈ 43.4 µM) | 4 µg/mL (≈ 10.8 µM) | 8 µg/mL (≈ 21.7 µM) | > 256 µg/mL | 256 µg/mL (≈ 694 µM)
12 | CCCCCCCC(C)(CCCC)OC(=O)c1cnc(Cl)cn1 (configuration not stated) | 4 µg/mL (≈ 11.7 µM) | 16 µg/mL (≈ 46.9 µM) | 8 µg/mL (≈ 23.5 µM) | > 256 µg/mL | > 256 µg/mL
13 | CCCCCCCCOC(=O)c1cnc(Cl)cn1 | 0.06 µg/mL (≈ 0.222 µM) | < 0.03 µg/mL | < 0.03 µg/mL | 16 µg/mL (≈ 59.1 µM) | 16 µg/mL (≈ 59.1 µM)
14 | CCCCCOC(=O)c1cnc(Cl)cn1 | 0.06 µg/mL (≈ 0.262 µM) | < 0.03 µg/mL | 0.25 µg/mL (≈ 1.09 µM) | 32 µg/mL (≈ 140 µM) | 32 µg/mL (≈ 140 µM)
15 | CC(C)COC(=O)c1cnccn1 | < 8 µg/mL | > 64 µg/mL | 16 µg/mL (≈ 88.8 µM) | 256 µg/mL (≈ 1420 µM) | 
16 | CCOC(=O)c1cnc(Cl)cn1 | 1 µg/mL (≈ 5.36 µM) | 2 µg/mL (≈ 10.7 µM) | 2 µg/mL (≈ 10.7 µM) | 128 µg/mL (≈ 686 µM) | 128 µg/mL (≈ 686 µM)
17 | COC(=O)c1cnc(Cl)cn1 | 4 µg/mL (≈ 23.2 µM) | 2 µg/mL (≈ 11.6 µM) | 8 µg/mL (≈ 46.4 µM) | 256 µg/mL (≈ 1480 µM) | 64 µg/mL (≈ 371 µM)
18 | CCCCCCC(C)OC(=O)c1cnc(Cl)cn1 (configuration not stated) | 0.06 µg/mL (≈ 0.222 µM) | < 0.015 µg/mL | 0.25 µg/mL (≈ 0.923 µM) | 8 µg/mL (≈ 29.5 µM) | 16 µg/mL (≈ 59.1 µM)
19 | CCCCCCCCCC(C)OC(=O)c1cnc(Cl)cn1 (configuration not stated) | 0.25 µg/mL (≈ 0.799 µM) | 0.25 µg/mL (≈ 0.799 µM) | 0.125 µg/mL (≈ 0.4 µM) | 16 µg/mL (≈ 51.1 µM) | 16 µg/mL (≈ 51.1 µM)
20 | CCCCCC(CC)OC(=O)c1cnc(C)cn1 (configuration not stated) | 1 µg/mL (≈ 3.99 µM) | 4 µg/mL (≈ 16 µM) | 0.5 µg/mL (≈ 2 µM) | 64 µg/mL (≈ 256 µM) | 64 µg/mL (≈ 256 µM)
21 | O=C(OCc1ccccc1)c1cnc(Cl)cn1 | 1 µg/mL (≈ 4.02 µM) | 1 µg/mL (≈ 4.02 µM) | 0.5 µg/mL (≈ 2.01 µM) | 8 µg/mL (≈ 32.2 µM) | 4 µg/mL (≈ 16.1 µM)
22 | CC(C)(C)OC(=O)c1cnc(Cl)cn1 | 0.25 µg/mL (≈ 1.16 µM) | < 1 µg/mL | 0.5 µg/mL (≈ 2.33 µM) | 128 µg/mL (≈ 596 µM) | 128 µg/mL (≈ 596 µM)
23 | O=C(Oc1cccc2ccccc12)c1cnccn1 | 8 µg/mL (≈ 32 µM) | > 16 µg/mL |  | 128 µg/mL (≈ 511 µM) | 64 µg/mL (≈ 256 µM)
24 | C=CCOC(=O)c1cnc(Cl)cn1 | 1 µg/mL (≈ 5.04 µM) | < 1 µg/mL | 1 µg/mL (≈ 5.04 µM) | 64 µg/mL (≈ 322 µM) | 64 µg/mL (≈ 322 µM)
25 | O=C(OCCc1ccccc1)c1cnc(Cl)cn1 | 1 µg/mL (≈ 3.81 µM) | 0.25 µg/mL (≈ 0.952 µM) | 1 µg/mL (≈ 3.81 µM) | 32 µg/mL (≈ 122 µM) | 8 µg/mL (≈ 30.5 µM)
26 | CC(OC(=O)c1cnc(Cl)cn1)c1ccc(Br)cc1 (configuration not stated) | 2 µg/mL (≈ 5.85 µM) | 0.25 µg/mL (≈ 0.732 µM) | 8 µg/mL (≈ 23.4 µM) | 32 µg/mL (≈ 93.7 µM) | 16 µg/mL (≈ 46.8 µM)
27 | CCCOC(=O)c1cnc(Cl)cn1 | 0.06 µg/mL (≈ 0.299 µM) | 0.25 µg/mL (≈ 1.25 µM) | < 0.03 µg/mL | 16 µg/mL (≈ 79.8 µM) | 16 µg/mL (≈ 79.8 µM)
28 | CCCCCCCOC(=O)c1cnc(Cl)cn1 | 0.06 µg/mL (≈ 0.234 µM) | < 0.03 µg/mL | < 0.03 µg/mL | 8 µg/mL (≈ 31.2 µM) | 16 µg/mL (≈ 62.3 µM)
29 | CCC(C)(CC)OC(=O)c1cnc(Cl)cn1 | 8 µg/mL (≈ 33 µM) | 2 µg/mL (≈ 8.24 µM) | 8 µg/mL (≈ 33 µM) | > 256 µg/mL | 256 µg/mL (≈ 1050 µM)
30 | CCCCCCOC(=O)c1cnc(Cl)cn1 | 0.125 µg/mL (≈ 0.515 µM) | 0.015 µg/mL (≈ 0.0618 µM) | 0.125 µg/mL (≈ 0.515 µM) | 32 µg/mL (≈ 132 µM) | 16 µg/mL (≈ 65.9 µM)
